Source: ChEMBL document CHEMBL1147385, “Kinase inhibitors from Polygonum cuspidatum” (J Nat Prod, 1993)
≈ marks a conversion by molar mass, not a printed value.

Tests used:
[1] = molecular target: Protein kinase C (PKC); assay: Inhibition of rat brain PKC
Procedure, shortened: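 Rat brain PKC, partially purified and mainly alpha/beta isoforms, acting on lysine-rich histone (30 μg). Partial activation by phosphatidylserine 8 μg/ml plus TPA 3 nM, no calcium, EGTA present, 20 mM Tris-Cl pH 7.4. Run 10 min at 30°, duplicates. Samples spotted on P81 paper, Cerenkov counted, no-enzyme blanks subtracted. IC50 from logarithmic interpolation over ten-fold dilutions, 0.16–160 μg/ml.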

[2] = Inhibition of bovine thymus p56LCK; set-up: species or system Bos taurus
Procedure, shortened: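 Partially purified p56lck from bovine thymus (through butyl-agarose step). Compounds were dissolved in DMSO, with 8% DMSO present in all assays. Emodin served as reference compound.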

IC50 [1]	IC50 [2]	Compound
6 µg/mL (≈ 15.4 µM)	> 8 ×10² ug/ml	OC[C@H]1O[C@@H](Oc2ccc(/C=C\c3cc(O)cc(O)c3)cc2)[C@H](O)[C@@H](O)[C@@H]1O
2 ×10² ug/ml	2 ×10² ug/ml	OC[C@H]1O[C@@H](Oc2cc(O)cc(/C=C/c3ccc(O)cc3)c2)[C@H](O)[C@@H](O)[C@@H]1O [PICEID]
30 µg/mL (≈ 73.6 µM)	–	CN1CCN(CCCN2c3ccccc3Sc3ccc(C(F)(F)F)cc32)CC1 [TRIFLUOPERAZINE]
2 ×10² ug/ml	5 ×10² ug/ml	OC[C@H]1O[C@@H](Oc2cc(O)cc(/C=C\c3ccc(O)cc3)c2)[C@H](O)[C@@H](O)[C@@H]1O [Z-PICEID]
3 ×10¹ ug/ml	5 ×10¹ ug/ml	Oc1ccc(/C=C\c2cc(O)cc(O)c2)cc1 [CIS-RESVERATROL]
–	10 µg/mL (≈ 37 µM)	Cc1cc(O)c2c(c1)C(=O)c1cc(O)cc(O)c1C2=O [EMODIN]
4 ×10¹ ug/ml	6 ×10¹ ug/ml	Oc1ccc(/C=C/c2cc(O)cc(O)c2)cc1 [RESVERATROL]
3 µg/mL (≈ 7.68 µM)	2 ×10² ug/ml	OC[C@H]1O[C@@H](Oc2ccc(/C=C/c3cc(O)cc(O)c3)cc2)[C@H](O)[C@@H](O)[C@@H]1O [GOB C]
